{
  "source": "ChEMBL document CHEMBL4308887",
  "about": "“Synthesis and biological evaluation of clovamide analogues with catechol functionality as potent Parkinson's disease agents in vitro and in vivo” (Bioorg Med Chem Lett, 2019)",
  "key": {"Mus musculus": {"system": "Mus musculus", "assay": "Anti-parkinson's activity in MPTP-induced C57Bl/6 mouse model of Parkinson's disease assessed as increase in tyrosine hydroxylase expression in substantia nigra at 10 to 20 mg/kg, ig pretreated for 10 days followed by MPTP challenge measured 10 days post MPTP addition by Western blot analysis", "format": "functional, organism-based", "method_in_brief": "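Tissue taken 10 days after MPTP injection from mice dosed orally with 1 (10 or 20 mg/kg). TH in SNpc and striatum by western blot, and by DAB immunostaining. Three of the mice per group analysed. Mean ± S.D., n = 6 mice/group.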"}, "SH-SY5Y [1]": {"system": "SH-SY5Y", "assay": "Protection against H2O2-induced oxidative stress in human SH-SY5Y cells assessed as reduction in reactive oxygen species level preincubated for 6 hrs followed by H2O2 addition and measured after 24 hrs by DHE dye based flow cytometry", "format": "functional, cell-based"}, "SH-SY5Y [2]": {"system": "SH-SY5Y", "assay": "Protection against H2O2-induced oxidative stress in human SH-SY5Y cells assessed as reactive oxygen species level at 10 uM preincubated for 6 hrs followed by H2O2 addition and measured after 24 hrs by DHE dye based flow cytometry (reference value: 18.6%)", "format": "functional"}, "SH-SY5Y [3]": {"system": "SH-SY5Y", "assay": "Protection against H2O2-induced apoptosis in human SH-SY5Y cells assessed as early apoptotic cells at 1 uM preincubated for 6 hrs followed by H2O2 addition and measured after 24 hrs by Annexin V-FITC/propidium iodide staining based flow cytometry (reference value: 6.6%)", "format": "functional"}, "[4]": {"assay": "Induction of apoptosis in non-stimulated human SH-SY5Y cells assessed as viable cells at 10 uM measured after 6 hrs by Annexin V-FITC/propidium iodide staining based flow cytometry (reference value: 92.5%)", "format": "cell-based", "conditions": "read-out: Activity"}, "[5]": {"assay": "AUC (0 to infinity) in Sprague-Dawley rat at 25 mg/kg, po by LC-MS/MS analysis", "format": "ADME, organism-based", "design": "dose 25 mg/kg, time infinity, route oral", "conditions": "in vivo", "method_in_brief": "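Male Sprague–Dawley rats (n = 3) got a single oral dose of 25 mg/kg in 0.5% methylcellulose with 1% Tween 80. AUC0-∞ came from the plasma concentration–time profile, reported as mean ± SD.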"}, "SH-SY5Y [6]": {"system": "SH-SY5Y", "assay": "Cytotoxicity against non-stimulated human SH-SY5Y cells assessed as effect on LDH release measured after 6 hrs", "format": "cell-based"}},
  "note": "Calls of active or inactive are those of the source. No cut-off for these calls is given here.",
  "data": [
    {"compound": "COC(=O)[C@H](Cc1ccccc1)NC(=O)/C=C/c1ccc(O)c(O)c1", "note": "[N-CAFFEOYL-PHENYLALANINE METHYL ESTER]", "values": [
      {"measurement": "Activity", "setting": "Mus musculus", "value": "Active"},
      {"measurement": "Activity", "setting": "SH-SY5Y [1]", "value": "Dose-dependent effect"},
      {"measurement": "Activity", "setting": "SH-SY5Y [2]", "value": 6.6, "unit": "%"},
      {"measurement": "Activity", "setting": "SH-SY5Y [3]", "value": 6.3, "unit": "%"},
      {"measurement": "viability at 6 h, 10 µM", "setting": "[4]", "value": 94.8, "unit": "%"},
      {"measurement": "AUC", "setting": "[5]", "value": 2495.56, "unit": "ng·h/mL"},
      {"measurement": "Activity", "setting": "SH-SY5Y [6]", "value": "Non-Toxic"}
    ]}
  ]
}
